PMC3128788 (Nuclear medicine and biology, 2011)
Values joined by “and” are separate entries in the source; they are usually repeats but may differ in a detail not shown here. Equal values may be shown once. Marks after values point to notes of the source that are not given here. Each block holds one compound with its values, some of them ahead of it.

How the values were obtained:
[1] = biological target: human D3 dopamine receptors expressed in HEK 293 cells (Homo sapiens, UniProt P35462); test: Dopamine receptor filtration binding assay, [125I]-IABN competition, D3; details: for D3 (Ki): mean Ki ± S.E.M., [125I]-IABN, HEK 293 membranes, unit printed in b5 only
[2] = biological target: D2 dopamine receptors (transfected HEK cells) (Homo sapiens, UniProt P14416); test: Whole cell forskolin-dependent adenylyl cyclase inhibition assay, D2; type: cell-based; details: intrinsic activity
How it was run: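 Transfected HEK cells were prelabelled with 2,8-3H-adenine in serum-free medium for 75 min at 37 °C. They were then incubated with test compound in serum-free medium containing 0.1 mM 3-isobutyl-1-methylxanthine for 20 min at 37 °C. The reaction was stopped with a solution of 10% trichloroacetic acid and 1 mM cyclic AMP, and accumulated 3H-cyclic AMP was measured.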

[3] = biological target: D3 dopamine receptors (transfected HEK cells) (Homo sapiens, UniProt P35462); test: Whole cell forskolin-dependent adenylyl cyclase inhibition assay, D3; type: cell-based
[4] = system: P-gp expressed in Madin-Darby canine kidney (MDCK)-MDR1 cells; details: efflux blocked with verapamil; cited from earlier work
[5] = type: in vivo, male Sprague Dawley rats
[6] = CycA […] mg/kg i.v. 30 min before tracer, 5 min post-injection
[7] = CycA […] mg/kg i.v. 30 min before tracer, 30 min post-injection
[8] = control rats, i.v., 5 min post-injection
[9] = control rats, i.v., 30 min post-injection
[10] = ratio of tracer uptake in CycA versus control group 30 min post injection

Chain of human D3 dopamine receptors expressed in HEK 293 cells (P35462 whole entry): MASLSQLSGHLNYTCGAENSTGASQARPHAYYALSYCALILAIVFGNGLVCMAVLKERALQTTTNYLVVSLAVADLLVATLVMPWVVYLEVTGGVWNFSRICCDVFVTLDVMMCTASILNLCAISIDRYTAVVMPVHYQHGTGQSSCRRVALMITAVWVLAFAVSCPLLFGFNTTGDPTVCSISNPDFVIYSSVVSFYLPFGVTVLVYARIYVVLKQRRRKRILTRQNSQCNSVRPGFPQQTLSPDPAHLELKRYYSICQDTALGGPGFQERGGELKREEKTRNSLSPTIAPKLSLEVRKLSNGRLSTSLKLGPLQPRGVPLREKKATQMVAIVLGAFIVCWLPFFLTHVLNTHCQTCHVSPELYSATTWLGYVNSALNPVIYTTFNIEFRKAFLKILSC
Chain of D3 dopamine receptors (transfected HEK cells) (P35462 whole entry): as above
Chain of D2 dopamine receptors (transfected HEK cells) (P14416 whole entry): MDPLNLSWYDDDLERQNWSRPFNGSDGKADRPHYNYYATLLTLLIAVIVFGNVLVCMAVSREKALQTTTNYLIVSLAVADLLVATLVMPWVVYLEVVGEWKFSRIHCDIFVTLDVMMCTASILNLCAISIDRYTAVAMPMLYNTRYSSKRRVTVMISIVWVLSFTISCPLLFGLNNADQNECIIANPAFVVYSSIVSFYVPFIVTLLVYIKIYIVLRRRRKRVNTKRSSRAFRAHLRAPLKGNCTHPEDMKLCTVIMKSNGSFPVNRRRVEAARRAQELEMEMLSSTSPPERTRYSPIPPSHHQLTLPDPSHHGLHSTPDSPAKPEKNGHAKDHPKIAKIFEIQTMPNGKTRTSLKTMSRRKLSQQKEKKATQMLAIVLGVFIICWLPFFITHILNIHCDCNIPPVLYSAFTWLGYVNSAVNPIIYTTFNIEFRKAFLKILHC

D3 (Ki) [1]: subnanomolar | %IA D2 [2]: 35 ± 1%
SMILES: COc1ccccc1N1CCN(CCCCNC(=O)c2ccc(CCF)cc2)CC1 [Compound 7, 4-(2-fluoroethyl)-N-(4-(4-(2-methoxyphenyl)piperazin-1-yl)butyl)benzamide]

Functional classification at D3 dopamine receptors ([3]; compared to quinpirole): partial agonist | %IA D3 ([3]; intrinsic activity, compared to the full agonist quinpirole): 64.5 ± 8.3% and 64.5 ± 8% | D3 (Ki) [1]: subnanomolar | D2:D3 selectivity ratio ([1]; selectivity for D3 versus D2 receptors): 23 | %IA D2 [2]: 66.3 ± 1%
SMILES: CN(C)c1ccc(C(=O)NCCCCN2CCN(c3ccccc3OCCF)CC2)cc1 [Compound 8, 4-(dimethylamino)-N-(4-(4-(2-(2-fluoroethoxy)phenyl)piperazin-1-yl)butyl)benzamide]

SMILES: O=C(NC/C=C/CN1CCN(c2cccc(Cl)c2Cl)CC1)c1ccc(-c2ccccn2)cc1 [PG 01037]
Substrate for P-gp [4]: substrate for P-gp

Blood %ID/gram, 5 min CycA [5, 6]: 0.156 ± 0.033 %ID/gram | Bone %ID/gram, 5 min CycA [5, 6]: 0.232 ± 0.015 %ID/gram | Fat %ID/gram, 5 min CycA [5, 6]: 0.062 ± 0.017 %ID/gram | Kidney %ID/gram, 5 min CycA [5, 6]: 1.782 ± 0.242 %ID/gram | Liver %ID/gram, 5 min CycA [5, 6]: 1.790 ± 0.286 %ID/gram | Lung %ID/gram, 5 min CycA [5, 6]: 1.423 ± 0.262 %ID/gram | Muscle %ID/gram, 5 min CycA [5, 6]: 0.158 ± 0.055 %ID/gram | Total brain %ID/gram, 5 min CycA [5, 6]: 0.421 ± 0.115 %ID/gram | Blood %ID/gram, 30 min CycA [5, 7]: 0.178 ± 0.018 %ID/gram | Bone %ID/gram, 30 min CycA [5, 7]: 0.168 ± 0.016 %ID/gram | Fat %ID/gram, 30 min CycA [5, 7]: 0.069 ± 0.011 %ID/gram | Kidney %ID/gram, 30 min CycA [5, 7]: 0.898 ± 0.076 %ID/gram | Liver %ID/gram, 30 min CycA [5, 7]: 1.870 ± 0.184 %ID/gram | Lung %ID/gram, 30 min CycA [5, 7]: 0.563 ± 0.016 %ID/gram | Muscle %ID/gram, 30 min CycA [5, 7]: 0.147 ± 0.006 %ID/gram | Total brain %ID/gram, 30 min CycA [5, 7]: 0.271 ± 0.068 %ID/gram | Increase in brain uptake after CycA administration at 5 min ([5]; CycA pretreated versus control rats, 5 min post injection): 6.3 fold | Increase in brain uptake after CycA administration at 30 min ([5]; CycA pretreated versus control rats, 30 min post injection): 2.7 fold | Blood %ID/gram, 5 min No Rx [5, 8]: 0.133 ± 0.018 %ID/gram | Bone %ID/gram, 5 min No Rx [5, 8]: 0.243 ± 0.041 %ID/gram | Fat %ID/gram, 5 min No Rx [5, 8]: 0.084 ± 0.036 %ID/gram | Kidney %ID/gram, 5 min No Rx [5, 8]: 1.582 ± 0.293 %ID/gram | Liver %ID/gram, 5 min No Rx [5, 8]: 2.035 ± 0.578 %ID/gram | Lung %ID/gram, 5 min No Rx [5, 8]: 1.182 ± 0.086 %ID/gram | Muscle %ID/gram, 5 min No Rx [5, 8]: 0.107 ± 0.017 %ID/gram | Blood %ID/gram, 30 min No Rx [5, 9]: 0.167 ± 0.018 %ID/gram | Bone %ID/gram, 30 min No Rx [5, 9]: 0.164 ± 0.018 %ID/gram | Fat %ID/gram, 30 min No Rx [5, 9]: 0.086 ± 0.013 %ID/gram | Kidney %ID/gram, 30 min No Rx [5, 9]: 0.952 ± 0.100 %ID/gram | Liver %ID/gram, 30 min No Rx [5, 9]: 2.169 ± 0.113 %ID/gram | Lung %ID/gram, 30 min No Rx [5, 9]: 0.668 ± 0.057 %ID/gram | Muscle %ID/gram, 30 min No Rx [5, 9]: 0.143 ± 0.011 %ID/gram | Total brain %ID/gram, 30 min No Rx [5, 9]: 0.098 ± 0.012 %ID/gram | Bone activity levels from 5 min to 30 min (metabolic defluorination) ([5]; normal rats): No accumulation | Blood CycA:No Rx [5, 10]: 1.06 | Bone CycA:No Rx [5, 10]: 1.02 | Fat CycA:No Rx [5, 10]: 0.81 | Kidney CycA:No Rx [5, 10]: 0.94 | Liver CycA:No Rx [5, 10]: 0.86 ^e | Lung CycA:No Rx [5, 10]: 0.84 ^d | Muscle CycA:No Rx [5, 10]: 1.03 | Total brain CycA:No Rx [5, 10]: 2.77 ^f
SMILES: COc1ccccc1N1CCN(CCCCNC(=O)c2ccc(CC[18F])cc2)CC1 [[^18F]7, 4-(2-[^18F]-fluoroethyl)-N-(4-(4-(2-methoxyphenyl)piperazin-1-yl)butyl)benzamide]
